Activity calls are given as the source filed them. The calls are words filed in the database; no cut-off is given here.
Assays:
Mus musculus [1] = assay: Toxicity in mouse at 50 mg/kg, sc; assay type: organism-based; design: dose 50 mg/kg, route subcutaneous; conditions: in vivo
Rhesus monkey [2] = assay: Physical dependence capacity in rhesus monkey assessed as suppression/precipitation of abstinence syndrome at 0.5 to 4 mg/kg; assay type: organism-based, Macaca mulatta; design: dose 0.5-4 mg/kg; conditions: in vivo
Outline: (§1)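 Monkey single-dose suppression test for physical dependence capacity. Abstinence signs were scored for suppression or precipitation across the dose range given in each line.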

Rhesus monkey [3] = assay: Narcotic antagonist activity in morphine-dependent monkey assessed as precipitation of abstinence syndrome; assay type: functional, organism-based; conditions: Macaca mulatta; outline: as §1
Mus musculus [4] = assay: Analgesic activity in sc dosed mouse by hot plate assay; assay type: functional
Rhesus monkey [5] = assay: Physical dependence capacity in rhesus monkey assessed as suppression/precipitation of abstinence syndrome at 0.4 to 6.4 mg/kg; assay type: organism-based, Macaca mulatta; design: dose 0.4-6.4 mg/kg; conditions: in vivo; outline: as §1
Rhesus monkey [6] = assay: Physical dependence capacity in rhesus monkey assessed as suppression/precipitation of abstinence syndrome at 0.5 to 8 mg/kg; assay type: organism-based, Macaca mulatta; design: dose 0.5-8 mg/kg; conditions: in vivo; outline: as §1
Rhesus monkey [7] = assay: Physical dependence capacity in rhesus monkey assessed as suppression/precipitation of abstinence syndrome at 0.5 to 1 mg/kg; assay type: organism-based, Macaca mulatta; design: dose 0.5-1 mg/kg; conditions: in vivo; outline: as §1
Mus musculus [8] = species on record: Mus musculus
Rhesus monkey [9] = assay: Physical dependence capacity in rhesus monkey assessed as suppression/precipitation of abstinence syndrome at 4 mg/kg; conditions: in vivo

SMILES | Activity (Rhesus monkey [3]) | ED50 (Mus musculus [4]) [mg/kg] | other results
Oc1ccc2c(c1)[C@@]13CCCC[C@@H]1[C@@H](C2)CN(CC1CC1)CC3 (relative stereo) | inactive | – | Activity (Mus musculus [1]): Toxic; Activity (Rhesus monkey [2]): Non-toxic
COc1ccc2c(c1)[C@@]13CCCC[C@H]1[C@@H](C2)CN(C)CC3 | – | 3.4 | –
Br.CN1CC[C@]23CCCC[C@H]2[C@@H](Cc2ccc(O)cc23)C1 | – | 0.8 | Activity (Rhesus monkey [5]): Non-toxic
Oc1ccc2c(c1)[C@@]13CCCC[C@H]1[C@@H](C2)CN(CC1CC1)CC3 (relative stereo) | inactive | 6.2 | Activity (Rhesus monkey [6]): Non-toxic
C=CCN1CC[C@]23CCCC[C@@H]2[C@@H](Cc2ccc(O)cc23)C1 (relative stereo) | inactive | 19.6 | Activity (Rhesus monkey [2]): Non-toxic
CN1CC[C@]23c4c5ccc(O)c4O[C@H]2[C@@H](O)C=C[C@H]3[C@H]1C5.Cl [MORPHINE HYDROCHLORIDE] | – | 1.2 | –
C=CCN1CC[C@]23CCCC[C@H]2[C@@H](Cc2ccc(O)cc23)C1 (relative stereo) | inactive | – | Activity (Rhesus monkey [7]): Non-toxic; ED50 (Mus musculus [8]): inactive
COc1ccc2c(c1)[C@@]13CCCC[C@@H]1[C@@H](C2)CN(C)CC3 | – | 8.1 | –
Br.CN1CC[C@]23CCCC[C@@H]2[C@@H](Cc2ccc(O)cc23)C1 | – | 2.1 | Activity (Rhesus monkey [9]): Toxic
